# Most compounds without a hit are left out; they make up all but 3.7% or so of the library.
# KCNQ1 block – inhibitors of human KCNQ1 channel, primary screen, cell-based, thallium flux, high-throughput; Potassium voltage-gated channel subfamily KQT member 1 (Homo sapiens), P51787; CHO-K1 KCNQ1, FluxOR thallium flux fluorescence; stronger effect = higher value; B-score at 10 µM; hit rate 1.3% among 310,000;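 active = compounds whose thallium flux B-score, printed positive for inhibition, exceeds three library SD while starting fluorescence stays within three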;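 note: channel opened by potassium depolarization with thallium stimulus after 20 min compound exposure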
# Target sequence (P51787 whole entry, looked up): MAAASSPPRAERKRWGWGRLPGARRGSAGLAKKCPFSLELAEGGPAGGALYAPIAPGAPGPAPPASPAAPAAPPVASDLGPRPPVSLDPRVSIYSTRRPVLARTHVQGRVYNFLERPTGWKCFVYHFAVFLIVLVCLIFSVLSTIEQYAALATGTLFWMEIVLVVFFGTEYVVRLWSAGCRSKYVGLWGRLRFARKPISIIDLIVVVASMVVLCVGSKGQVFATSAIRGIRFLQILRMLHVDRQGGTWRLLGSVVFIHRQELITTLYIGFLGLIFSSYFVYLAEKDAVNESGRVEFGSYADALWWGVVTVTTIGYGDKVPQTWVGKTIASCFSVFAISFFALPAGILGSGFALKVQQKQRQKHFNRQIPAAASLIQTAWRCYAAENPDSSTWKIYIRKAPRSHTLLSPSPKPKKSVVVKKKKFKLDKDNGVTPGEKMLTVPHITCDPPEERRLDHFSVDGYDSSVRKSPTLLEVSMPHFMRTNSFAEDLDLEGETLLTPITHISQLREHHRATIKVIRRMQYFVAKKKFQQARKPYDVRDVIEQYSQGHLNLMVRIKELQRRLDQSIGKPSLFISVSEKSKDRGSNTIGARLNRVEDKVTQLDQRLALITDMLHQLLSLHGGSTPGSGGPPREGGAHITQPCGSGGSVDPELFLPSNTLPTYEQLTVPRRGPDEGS
# KCNQ1 pot – potentiators or activators of KCNQ1 channel, primary screen, cell-based, thallium flux, high-throughput. Potassium voltage-gated channel subfamily KQT member 1 (Homo sapiens), P51787. CHO-K1 KCNQ1, thallium flux FluxOR fluorescence; stronger effect = higher value. hit rate 0.35% among 310,000. B-score at 10 µM;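 active = fluorescence ratio B-score, a plate-corrected score, at least three library SD, with initial intensity B-score within 5 SD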
#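 assay system = CHO-K1 cells stably expressing KCNQ1 | medium = assay buffer, equal DMSO in all wells | timing = 37 °C overnight plating, 90-min dark dye load, 20-min compound pretreatment | measured by = kinetic FluxOR thallium fluorescence, 10-s 1-Hz baseline, 110-s post-stimulus read | measure = fluorescence change relative to baseline, converted to B score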
# KCNK9 block – KCNK9 potassium channel inhibitors, primary screen, HEK293 cells, thallium flux. Potassium channel subfamily K member 9 (Homo sapiens), Q9NPC2. FluxOR thallium flux fluorescence; stronger effect = lower value. B-score at 10 µM. hit rate 1.2% among 310,000;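 active = ratio B-score over 3 SD below the library mean, with starting fluorescence within 5 SD of its mean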;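 note: negative B-score means less thallium flux so channel inhibition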
# hERG rescue – hERG rescue from dofetilide block, primary screen, cell-based, CHO-hERG, FluxOR thallium flux, dofetilide IC70 | Voltage-gated inwardly rectifying potassium channel KCNH2 (Homo sapiens), Q12809 | dofetilide IC70 present | activation (rescue from dofetilide block), less the hit threshold, % at 10 µM | hit rate 0.51% among 310,000 | AID 1511, 2009;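 active = activation above the mean of controls blocked by dofetilide plus 5 SD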;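 note: thallium influx through hERG after potassium depolarization seen as dye fluorescence rise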
# KCNK3 inh – human KCNK3 channel inhibitors, primary screen, CHO cells, FluxOR thallium flux, B-score | FluxOR fluorescence; stronger effect = lower value | B-score at 10 µM | hit rate 0.84% among 340,000;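 active = B-score under library mean minus 4 SD, starting fluorescence ratio at most library mean plus 5 SD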;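 note: more negative B-score means stronger inhibition of thallium flux through KCNK3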
# Kir21 block – inhibitors of mouse Kir2.1 inward-rectifier potassium channel. Inward rectifier potassium channel 2 (Mus musculus), P35561. HEK293-Kir2.1, FluxOR thallium flux fluorescence; stronger effect = lower value. B-score at 10 µM. hit rate 0.85% among 310,000;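 active = fluorescence ratio B-score at or below minus 3 SD of library scores, with starting-brightness B-score within 2 SD, cut at about -4.2 in these data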;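 note: channel flux triggered by added potassium and thallium sulfate stimulus; B-score of peak minus minimum fluorescence over baseline after thallium stimulus; more negative B-score means stronger Kir2.1 block with less thallium influx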
# Numbers without * were called inactive; i = inactive; . = not tested or not shown.
SMILES,KCNQ1 block,KCNQ1 pot,KCNK9 block,hERG rescue,KCNK3 inh,Kir21 block
COc1cc2c(cc1OC)CN(C(=O)c1ccc(Cl)c(S(=O)(=O)N3CCCC3)c1)CC2,.,.,.,.,-8.74*,.
CC(C)(C)NC(=O)CC(c1ccccc1)c1ccccc1O (centres undefined),i,i,i,-15.5,i,0.7
O=S(=O)(NCC1(N2CCOCC2)CCCCC1)c1ccc(F)c(F)c1F,i,i,i,-12.3,i,-0.96
CC1=CC(=C(C#N)c2nc3ccccc3s2)C=C(C)N1Cc1ccco1,i,i,i,-7.3,-13.2*,-0.11
CCC1(c2ccc(Cl)cc2)NC(=S)N(c2ccc(C)cc2)N1 (centres undefined),i,68*,i,37.6*,i,0.11
CCCc1cc2c(-c3ccccc3)cc(=O)oc2cc1OCc1ccc(C(=O)O)o1,i,9*,i,-13.2,i,-0.42
CCOC(=O)C1(CCOc2ccccc2)CCN(Cc2cccs2)CC1,i,i,i,-11.1,i,-5.04*
CN(c1ccccc1)S(=O)(=O)c1cccc(NC(=O)COc2cccc([N+](=O)[O-])c2)c1,.,.,.,.,-9.88*,.
COC(=O)c1cc2c([nH]c1=O)CCCC2=O,.,.,.,.,i,.
CCN(c1cccc(C)c1)S(=O)(=O)c1ccc2c(c1)NC(=O)CCS2,i,i,i,-7.3,i,0.77
CC1(C)Cc2cccc(OCC(=O)OCC(=O)c3ccccc3)c2O1,.,.,.,.,i,.
CCCCC(=O)Nc1ccc(NCc2ccc(C)s2)cc1,i,i,i,8.6*,i,-0.29
CC1=CC(C)(C)NC(=S)N1c1ccc(C)c(C)c1,i,i,i,4.5,i,0.17
COc1ccc(NC(=O)/C(Cl)=C(/Cl)S(=O)(=O)Cc2ccccc2)cn1,i,i,i,-18.9,i,-4.99*
CCCCCCCCCn1c2c(c(=N)c3c1CCC3)CCCC2,10*,i,i,-31.4,-12.1*,-14.7*
CC1=CC(C)(C)N(C(=O)CNC2CCCCC2)c2cc(C)ccc21,i,i,i,-13.1,i,-6.05*
Oc1oc(-c2ccccc2)nc1/C=N/c1nccs1,i,12*,i,0.4,i,-1.42
Cc1ccc(CNC(=O)CCC(=O)Nc2nnc(C)s2)cc1,i,i,i,-2.4,i,1.63
Cc1onc(-c2c(Cl)cccc2Cl)c1C(=O)N1CCOCC1,i,i,i,-4.4,i,0.24
CCCCN(CCCC)c1nc2ccccc2nc1C(C#N)C(=O)NCCCOC (centres undefined),15*,i,i,-19.1,i,-1.65
Cc1cc(C(F)(F)F)n(-c2nc(C(=O)NN)cs2)n1,i,i,i,5.0*,i,0.05
CN(C)CCCn1c2c(c(SCC(=O)Nc3cccc4ccccc34)nc1=O)CCCC2,i,i,i,-5.9,i,2.41
CC(=O)N(CCCCl)C(C#N)c1ccccc1 (centres undefined),i,i,i,-5.5,i,-1.58
CCn1c(CNc2ccc(F)cc2)nnc1SCC(=O)OC1CCCCC1,i,i,i,-3.4,i,-4.49*
Cc1ccc(CN(C(=O)C(F)(F)F)C(C(=O)NC2CCCCC2)c2ccco2)cc1 (centres undefined),i,i,i,-4.7,i,-0.23
SMILES,KCNQ1 block,KCNQ1 pot,KCNK9 block,hERG rescue,KCNK3 inh,Kir21 block
CCc1cc2c(-c3ccccc3)cc(=O)oc2cc1OCC(C)=O,i,i,i,-4.8,i,1.3
CCOc1cc(/C=C2\COc3ccccc3C2=O)cc(Br)c1OCC(=O)N(C)C,i,i,i,-12.1,i,-4.98*
O=C(Nc1ccc2c(c1)OCCO2)N1CCN(Cc2ccccc2)CC1,i,i,i,-12.0,i,-0.05
CC1CN(C(=O)CCn2c(=O)oc3ccccc32)CC(C)O1 (centres undefined),i,i,i,-17.9,-9.04*,-0.1
Cc1ccc(NC(=O)CN(C)C(=O)COc2cccc3ccc(C)nc23)cc1,.,.,.,.,i,.
CCc1ccc(N2CC(C(=O)OCC(=O)Nc3ccc(C#N)cc3)CC2=O)cc1 (centres undefined),.,.,.,.,i,.
COc1cccc(CN2CCNC(=O)C2CC(=O)NCC2CCOCC2)c1 (centres undefined),i,i,i,-10.8,i,-0.5
Cc1ccc(N2C(=O)C(Cl)=C(N3CCOCC3)C2=O)c(C)c1,i,i,i,-3.8,i,1.73
CCOC(=O)c1sc(NN=C(C(=O)OC)C(=O)OC)c(C(=O)OCC)c1C,i,8*,i,9.0*,i,0.03
c1ccc(-c2cc3ccccc3[nH]2)cc1,i,i,i,-11.4,i,1.96
CCc1ccc(NC(=S)Nc2cc(C(=O)O)ccc2N2CC3CC(C2)c2cccc(=O)n2C3)cc1 (centres undefined),i,i,i,-12.2,i,0.02
Cc1cccc(Nc2c3c(nc4ccccc24)CCC3)c1,i,i,i,-18.4,i,-6.02*
Cc1onc(-c2ccccc2)c1-c1csc(N/N=C/c2ccccc2Cl)n1,9*,i,i,-7.2,i,1.88
CCN(CC)c1ccc(NC(=S)NC(=O)c2cccs2)cc1,i,i,i,6.5*,i,0.83
CCN(CC(=O)Nc1ccc(NC(C)=O)cc1)C(=O)c1cn(-c2ccccc2)nc1-c1cccs1,.,.,.,.,i,.
O=C(NC(=S)Nc1nc(-c2ccc(Br)cc2)cs1)c1ccco1,i,i,i,6.3*,i,0.04
O=C(N=C1SC2CS(=O)(=O)CC2N1Cc1ccccc1Cl)C1CCCO1 (centres undefined),i,i,i,-4.7,i,2.66
Cc1c(S(=O)(=O)N(C)C2CCCCC2)c(=O)n(C)c(=O)n1C,i,i,i,-10.7,i,-2.63
COc1ccc(CC(=O)N2CCc3cc(OC)c(OC)cc3C2C)c(OC)c1 (centres undefined),i,i,i,-5.0,i,-0.4
COc1ccc(NC2CCCN(C(=O)CCN3Cc4ccccc4C3=O)C2)cc1 (centres undefined),i,i,i,-5.1,i,-0.11
Cc1ccc(SC(C)C(=O)Nc2ccccc2-c2ccccc2)cc1 (centres undefined),i,i,i,-8.9,i,-6.91*
